# WT yeast gro inh = growth inhibition of WT yeast, mitochondrial fusion screen; inhibition, % at 10 µM; AID 1362; mitochondrial fusion phenotypic screen, WT strain; actives 2.1% (n = 190,000); in the data active means inhibition above about 58%; tested in S. cerevisiae
# ROMK mod = human ROMK K+ channel modulation, primary screen | Tet-inducible ROMK, thallium flux fluorescence; actives lie on both sides | B-score at 10 µM | P48048 | AID 1918 | actives 2% (n = 130,000);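 active means signal ratio slope over the read window, or its plate-corrected B-score, at least 3 SD from the plate mean, either direction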;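 further: B-score of the F/F0 ratio slope over 7 to 12 s after thallium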
# Target sequence (P48048 whole entry, looked up): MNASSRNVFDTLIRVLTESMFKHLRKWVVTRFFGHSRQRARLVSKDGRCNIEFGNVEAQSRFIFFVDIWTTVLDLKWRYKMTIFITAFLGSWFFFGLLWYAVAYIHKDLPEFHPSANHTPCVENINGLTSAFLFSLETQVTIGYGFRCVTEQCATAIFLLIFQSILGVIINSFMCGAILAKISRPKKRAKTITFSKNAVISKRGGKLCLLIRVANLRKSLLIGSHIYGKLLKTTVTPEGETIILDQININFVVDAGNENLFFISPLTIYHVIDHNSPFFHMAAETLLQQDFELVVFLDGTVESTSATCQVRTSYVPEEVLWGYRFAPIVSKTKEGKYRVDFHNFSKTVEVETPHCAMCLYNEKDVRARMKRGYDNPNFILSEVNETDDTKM
# Diaphorase act = diaphorase activation or chemical reduction counter-screen; Diaphorase/resazurin coupled assay, resorufin fluorescence, 16 min; stronger effect = higher value; 1 = vehicle wells, 0 = NADH-free wells; activation factor at 20 µM; actives 0.005% (n = 190,000);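 active means diaphorase activity raised at least twofold by the compound at 20 µM; inactive means activation factor below 2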
#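 Assay system: bacterial diaphorase enzyme (C. kluyveri) / Input: enzyme 0.07 U/mL final / Medium: 50 mM HEPES pH 7.4 with 4.542 mM MgCl2, 0.005% Tween 20 / Doses: single compound dose of 20 µM, 1% DMSO final / Incubation: 16 min enzyme reaction, ambient temperature / Signal: fluorescence, excitation 544 nm and emission 590 nm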
# Diaph inh CS = counter-screen for diaphorase-based assays: diaphorase inhibitors and chemical oxidizers. diaphorase resazurin-to-resorufin fluorescence, NADH, 16 min; bacterial (C. kluyveri) enzyme, not human. inhibition, % at 20 µM. actives 0.69% (n = 190,000);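 active means primary screen inhibition at 20 µM above a set limit, cut at about 50% in these data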;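 further: plate controls were DMSO with full reaction for no effect and wells lacking NADH for full effect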
#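 Assay system: diaphorase enzyme from Clostridium kluyveri; Input: enzyme working solution with 0.14 U/mL diaphorase; Timing: 16 min at room temperature; Technique: resorufin fluorescence, excitation 544 nm, emission 590 nm; Benchmarks: positive control minus NADH, DMSO neutral control.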
# L major viab = reduces viability of Leishmania major promastigotes; resazurin fluorescence viability; inhibition, % at 10 µM; actives 9% (n = 200,000); in the data active means inhibition above about 50%;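 further: promastigotes grown with compound for 44 hours at 28 °C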
# KCC2 mod = modulates chloride dependent transport by human KCC2 | KCC2 cells, thallium flux FluoZin-2 fluorescence | B-score of Tl+ flux slope (higher = more flux/activation; lower = inhibition) at 10 µM | actives 2.2% (n = 190,000);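 active means thallium flux slope and its plate-corrected score both differing from the plate sample mean at a set confidence after two filtering rounds, in either direction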;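 further: slope of fluorescence scaled to starting intensity during 10 to 20 s after thallium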
# KCC2 sec1 = KCC2 (human) modulation, secondary assay. shares compounds with KCC2 mod. HEK293-KCC2, thallium flux, FluoZin2 fluorescence; stronger effect = higher value. normalised thallium flux (F/F0 slope) at 10 µM. actives 15% (n = 3,700). AID 1713;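 active means thallium flux slope above the same plate's solvent-only control mean plus 3 SD; inconclusive means the two replicate wells disagree; inactive means no significant difference from solvent-only control wells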
# KCC2 bumet counter = bumetanide-insensitive thallium flux in KCC2 cells with ouabain, counter-screen. normalized thallium flux at 10 µM. shares compounds with KCC2 mod. HEK293-KCC2 + bumetanide/ouabain, thallium flux FluoZin2; stronger effect = higher value. actives 49% (n = 3,700);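 active means thallium entry rate above the same plate's blocked-transporter control wells by more than 3 SD; inconclusive means the two repeat wells disagree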;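 further: raw slope of fluorescence over initial fluorescence between 10 and 20 s after thallium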
# KCC2 secondary2 = KCC2 (human) modulation, second secondary assay | shares compounds with KCC2 mod | HEK293-KCC2, thallium flux FluoZin2 fluorescence; actives lie on both sides; F/F0 rise rate, 10–20 s post-thallium | normalized thallium flux at 10 µM | actives 23% (n = 3,700);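 active means thallium flux slope more than 3 SD above or below the plate's solvent-only control mean, mostly below; inconclusive means the two repeat wells disagreed; inactive means no significant shift from solvent-only controls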;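 further: raw slope with 0.1% DMSO as baseline and bumetanide as block control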
# HEK293 Tl flux = counter-screen for KCC2 modulators: effect in parental HEK293 cells. AID 1716. shares compounds with KCC2 mod. thallium flux rate (normalised fluorescence) at 10 µM. actives 46% (n = 3,700). thallium flux FluoZin2, ouabain; baseline-ratio fluorescence slope, 10–20 s after thallium;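 active means thallium flux rate significantly above the same plate's solvent-only control wells, beyond their mean plus 3 SD; inconclusive means the two replicate wells gave conflicting results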
# KCC2 retest ouab = KCC2 (human) modulation, ouabain retest | shares compounds with KCC2 mod | raw Tl+ flux slope (below DMSO = inhibition, above = activation) at 10 µM | HEK293-KCC2, thallium flux FluoZin2 fluorescence; bidirectional: low = inhibitor, high = activator | actives 48% (n = 3,700);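 active means thallium flux slope beyond 3 SD from same-plate DMSO control mean in most replicates, usually higher, sometimes lower; inconclusive means repeat tests gave conflicting results; inactive means no significant difference from controls in most replicates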;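 further: slope of initial-normalized fluorescence between seconds 10 and 20 after thallium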
# HEK counter2 = parental HEK flux effect, counter-screen 2 | actives 33% (n = 3,700) | AID 1718 | shares compounds with KCC2 mod | HEK293 parental, thallium flux FluoZin-2 fluorescence slope | thallium flux slope at 10 µM;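 active means thallium flux slope above the same plate's solvent-control mean plus 3 SD in both duplicate wells; inconclusive means duplicate wells that disagreed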;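 further: run without ouabain in cells lacking the KCC2 cotransporter; slope of fluorescence scaled to its starting value between 10 and 20 s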
# An asterisk follows results filed as active; i = inactive; ? = inconclusive; / = no result shown. Only some compounds are listed: those with a hit (about 12% of all), similar ones and a draw of the others.
SMILES,WT yeast gro inh,ROMK mod,Diaphorase act,Diaph inh CS,L major viab,KCC2 mod,KCC2 sec1,KCC2 bumet counter,KCC2 secondary2,HEK293 Tl flux,KCC2 retest ouab,HEK counter2
CCC(C)(C(=O)NC1CCCCC1)N(Cc1ccco1)C(=O)Cc1cccs1 (centres undefined),-3,/,1,5,0,-0.78,/,/,/,/,/,/
Cc1cc(NC(=O)c2ccc(NC(=O)C(C)Oc3ccccc3)cc2)no1 (centres undefined),0,1.4,0.9,11,-3,0.45,/,/,/,/,/,/
O=C(O)CCn1c(SCc2cccc3ccccc23)nc2ccccc21,11,-0.93,0.8,15,5,-8.7*,?,0.0065,0.022*,0.0066,0.016*,0.0097
Cc1ccc(NC(=O)CC2=NC(=O)C(CC(=O)Nc3ccccc3C)S2)cc1 (centres undefined),-9,0.33,1.1,-10,-1,0.032,/,/,/,/,/,/
CC(C)CNC(=S)N1CCC(NC(=O)c2ccco2)CC1,2,1.6,0.9,14,10,0.65,/,/,/,/,/,/
CCOc1ccc(Nc2nc(NCCN3CCOCC3)nc(OC)n2)cc1,1,0.3,0.9,9,10,/,0.0088,?,0.035,0.0078,0.019,0.012
C/C(=N\O)c1oc2ccc3c(C)cc(=O)oc3c2c1C,/,0.012,/,/,/,i,/,/,/,/,/,/
O=C(Nc1nnc(-c2ccccc2Cl)o1)c1cc2cc([N+](=O)[O-])ccc2s1,21,0.49,1,-1,47,6.6*,0.0055,0.015*,0.034,0.016*,?,0.017*
COCCNc1cc(C)c(C#N)c2nc3ccccc3n12,16,0.5,0.7,27,5,-0.88,0.01,?,0.03,0.0071,0.034,?
O=C(NCc1ccccc1)c1sc(=S)n2c1[nH]c(=O)c1ccccc12,-24,/,0.3,73*,-12,20*,0.0053,0.065*,?,0.056*,0.054*,0.045*
Cc1c(CCOC(=O)c2cc([N+](=O)[O-])cc([N+](=O)[O-])c2)sc[n+]1CC(=O)c1ccccc1,-3,-0.54,0.9,6,28,0.81,/,/,/,/,/,/
COc1ccccc1CNc1n[nH]c(NCc2ccccc2OC)n1,-6,-0.027,1,2,-4,/,?,0.005,0.03,0.0075,0.018,0.011
COc1ccccc1-c1ccc(=O)n(CC(=O)NCc2ccc3c(c2)OCO3)n1,-7,/,1,2,-8,-3.7*,0.0077,0.0092*,0.032,?,0.016*,0.011
COC(=O)c1ccc(C(=O)OC)c(NC(=O)CSCc2ccc(Br)cc2)c1,0,0.0037,0.8,20,-4,-0.54,/,/,/,/,/,/
O=C(O)c1cn(Cc2cccnc2)c(=O)c2ccccc12,-6,-0.3,0.9,7,-4,0.019,/,/,/,/,/,/
CC(C)c1onc(C(=O)NCCc2ccccc2)c1[N+](=O)[O-],6,-0.032,1,3,-4,-5.2*,0.0053,0.005,0.025*,0.0078,?,0.01
c1ccc2sc(SN3CCOCC3)nc2c1,-8,/,0.8,17,9,2.8*,0.0077,0.013*,0.027,0.011*,0.021,?
O=C(COC(=O)c1ccccc1)NCCC1=CCCCC1,7,-1.2,0.9,8,-4,0.073,/,/,/,/,/,/
CCCCCCN1N=C(C)C(C(=O)c2ccc(Cl)cc2)C1=O (centres undefined),12,0.61,0.9,14,-5,5*,0.013*,0.025*,0.033,0.014*,0.032*,?
C/C(N)=C(/C#N)C(=O)CSc1nc2cc(Cl)ccc2c(=O)n1Cc1ccco1,-13,-0.38,0.9,9,-2,/,/,/,/,/,/,/
Fc1ccccc1-n1cc(-c2ccccc2)[nH]c1=S,-8,0.9,0.9,9,-2,70*,0.019*,0.12*,?,0.046*,0.08*,0.02*
O=c1c2cc(Br)ccc2[nH]c(=S)n1Cc1cccnc1,-1,/,1,2,-2,5.4*,?,0.025*,0.034,0.014*,0.029,0.012*
O=C(N/N=C\c1ccc(Cl)s1)C1COc2ccccc2O1 (centres undefined),/,0.29,/,/,/,12*,0.0094,0.011*,0.035,?,?,0.013
COc1ccc(NC(=O)C(CC(=O)O)C(C)c2ccccc2)cc1 (centres undefined),-9,0.49,1.1,-8,1,1.3,/,/,/,/,/,/
Nc1nnc(SCc2nnc(-c3ccccc3)o2)s1,-21,-0.31,0.9,9,6,-0.37,/,/,/,/,/,/
SMILES,WT yeast gro inh,ROMK mod,Diaphorase act,Diaph inh CS,L major viab,KCC2 mod,KCC2 sec1,KCC2 bumet counter,KCC2 secondary2,HEK293 Tl flux,KCC2 retest ouab,HEK counter2
Cc1ccc(/C=c2\s/c(=C(/C#N)C(=O)N3CCCC3)n(Cc3ccco3)c2=O)s1,48,/,0.8,21,-1,8.2*,0.018,0.0048,0.025*,0.007,0.014,0.0099
Cc1c(N=C2Nc3cccc4cccc2c34)c(=O)n(-c2ccccc2)n1C,-8,/,0.9,8,1,-2.9*,?,0.0051,0.026*,0.0084,0.016*,0.0098
Cc1ccc(N2CC(C(=O)N3CCc4ccccc4C3)CC2=O)cc1 (centres undefined),-4,/,0.8,18,-2,/,0.0069,0.0042,0.029,0.0071,0.017,0.0097
Cc1ccc(-n2[nH]c(C)c(/C=N/n3c(C)nc4ccccc4c3=O)c2=O)cc1,14,1.2,1.1,-13,-1,/,/,/,/,/,/,/
COc1ccc(CCNC(=O)CCc2ccc(S(=O)(=O)NCC(C)C)cc2)cc1,-2,-0.022,0.9,6,3,-0.3,/,/,/,/,/,/
COc1ccc(NC(=O)CSc2nnc(CNc3ccc(F)cc3)o2)c(OC)c1,-2,/,0.9,14,-3,-4.1*,0.0073,0.0056,0.033,0.0071,?,0.011
O=C(NC(=S)NCc1ccc2c(c1)OCO2)c1ccccc1,14,-0.22,1,0,43,12*,0.0091,0.019*,0.027,0.009*,?,?
Cc1ccsc1/C=N/NC(=O)c1ccc2nc[nH]c2c1,4,/,0.9,13,16,0.87,/,/,/,/,/,/
CCCCCC(=O)Cc1cc(O)cc2c1C(=O)Oc1cc(O)c(C(=O)O)c(CCCCC)c1O2,/,/,/,/,/,-1.6*,?,0.0046,0.026*,0.008,?,0.011
